Reference: ChEMBL document CHEMBL3244192, “Antiallergic activity of tetracyclic derivatives of quinoline-2-carboxylic acids. 1” (1978)
Active and inactive are the calls of the source. No cut-off for these calls is given here.

Tests used:
Rattus norvegicus [1] = assay: Antiallergic activity in egg albumin-sensitized Sprague-Dawley rat assessed as inhibition of passive cutaneous anaphylaxis compound administered ip 5 mins prior to egg albumin and Evans blue dye challenge; assay type: functional; details: for minimal effective dose: read-out: MED; for ED50: read-out: ID50 (the source's name)
In short: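 Antibody from egg albumin/B. pertussis-sensitized rats was injected intradermally in the mid-dorsal region, then 24 h allowed. Drug was given ip, then iv egg albumin plus Evans blue. Weal size and intensity were scored against untreated controls. Initial doses were 50 or 25 mg/kg, then 10, 5, 2.5 and 1.25 mg/kg, with n = 6 per group. MED was the lowest significant ip dose (p ≤ 0.05, Student's t). ID50 was reported with 95% confidence limits.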

Rattus norvegicus [2] = assay: Antiallergic activity in egg albumin-sensitized Sprague-Dawley rat assessed as inhibition of passive cutaneous anaphylaxis at 25 to 50 mg/kg, po administered 15 mins prior to egg albumin and Evans blue dye challenge; assay type: functional, organism-based
In short: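 Rats were passively sensitized by intradermal mid-dorsal injection of antibody. The antibody came from rats sensitized to egg albumin with Bordetella pertussis adjuvant, and sensitivity developed over 24 h. Compound was given orally before iv egg albumin plus Evans blue. Blue weal size and intensity were compared with untreated rats to give percent inhibition.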

Rattus norvegicus [3] = assay: Antiallergic activity in egg albumin-sensitized Sprague-Dawley rat assessed as inhibition of passive cutaneous anaphylaxis compound administered prior to egg albumin and Evans blue dye challenge; details: read-out: MED

| Structure (SMILES) | minimal effective dose (Rattus norvegicus [1]) [mg/kg] | inhibition (Rattus norvegicus [2]) | minimal effective dose (Rattus norvegicus [3]) [mg/kg] | ED50 (Rattus norvegicus [1]) [mg/kg] |
| --- | --- | --- | --- | --- |
| Cc1ccc(C(=O)c2cccc3c(=O)cc(C(=O)O)[nH]c23)cc1 | 25 | inactive |  |  |
| COC(=O)c1cc(=O)c2cccc(S(=O)(=O)c3ccccc3)c2[nH]1 |  | inactive |  |  |
| CC(=O)c1cccc2c(=O)cc(C(=O)O)[nH]c12 | 25 | inactive |  |  |
| COC(=O)c1cc(=O)c2ccc(C(C)=O)cc2[nH]1 |  | inactive |  |  |
| COC(=O)c1cc(=O)c2ccc(C(=O)c3ccccc3)cc2[nH]1 |  | inactive |  |  |
| COC(=O)c1cc(=O)c2cccc(C(=O)c3ccc(C)cc3)c2[nH]1 |  | inactive |  |  |
| O=C(c1ccccc1)c1ccc2[nH]c(C(=O)[O-])cc(=O)c2c1.[Na+] | 10 | inactive |  |  |
| O=C(O)c1cc(=O)c2ccc(S(=O)(=O)c3ccccc3)cc2[nH]1 | > 25 | inactive |  |  |
| O=C(c1ccccc1)c1ccc2c(=O)cc(C(=O)O)[nH]c2c1 | 25 | inactive |  |  |
| O=C(O)c1cc(=O)c2cc(S(=O)(=O)c3ccccc3)ccc2[nH]1 | > 25 | inactive |  |  |
| COC(=O)c1cc(=O)c2ccc3c(c2[nH]1)-c1ccccc1C3=O |  | inactive |  |  |
| COC(=O)c1cc(=O)c2ccc(S(=O)(=O)c3ccccc3)cc2[nH]1 |  | inactive |  |  |
| CC(=O)c1ccc2c(O)cc(C(=O)O)nc2c1 | 10 | inactive |  |  |
| O=C(O)c1cc(=O)c2cc(Cl)cc(C(=O)c3ccccc3)c2[nH]1 | 50 | inactive |  |  |
| COC(=O)c1cc(=O)c2cccc(C(C)=O)c2[nH]1 |  |  | 25 |  |
| COC(=O)c1cc(=O)c2cccc(C(=O)c3ccccc3)c2[nH]1 |  | inactive |  |  |
| O=C(O)c1cc(=O)c2ccccc2[nH]1 [TRANSTORINE] | 50 | inactive |  |  |
| O=C(O)c1cc(=O)c2cc(Sc3ccccc3)ccc2[nH]1 | > 50 | inactive |  |  |

| Structure (SMILES) | minimal effective dose (Rattus norvegicus [1]) [mg/kg] | inhibition (Rattus norvegicus [2]) | minimal effective dose (Rattus norvegicus [3]) [mg/kg] | ED50 (Rattus norvegicus [1]) [mg/kg] |
| --- | --- | --- | --- | --- |
| O=C(O)c1cc(=O)c2ccc3c(c2[nH]1)C(=O)c1ccccc1-3 |  | inactive |  | 2.8 |
| O=C([O-])c1cc(=O)c2c(OCC(O)COc3cccc4oc(C(=O)[O-])cc(=O)c34)cccc2o1.[Na+].[Na+] [CROMOLYN SODIUM] |  | inactive |  | 2.6 |
| COC(=O)c1cc(=O)c2cccc(Sc3ccccc3)c2[nH]1 |  | inactive |  |  |
| COC(=O)c1cc(=O)c2cc(S(=O)(=O)c3ccccc3)ccc2[nH]1 |  | inactive |  |  |
| O=C(O)c1cc(=O)c2ccc3c(c2[nH]1)-c1ccccc1C3=O | > 25 | inactive |  |  |
| O=C(O)c1cc(=O)c2cc([S+]([O-])c3ccccc3)ccc2[nH]1 (stereo not given) | 25 | inactive |  |  |
| O=C(O)c1cc(=O)c2cccc(C(=O)c3ccccc3)c2[nH]1 | 25 | inactive |  |  |
| COC(=O)c1cc(=O)c2cc(C(C)=O)ccc2[nH]1 |  | inactive |  |  |
| CC(=O)c1ccc2[nH]c(C(=O)O)cc(=O)c2c1 | 25 | inactive |  |  |
| COC(=O)c1cc(=O)c2cc(Sc3ccccc3)ccc2[nH]1 |  | inactive |  |  |
| O=C(O)c1cc(=O)c2ccc(Sc3ccccc3)cc2[nH]1 | > 25 | inactive |  |  |
| COC(=O)c1cc(=O)c2cc([S+]([O-])c3ccccc3)ccc2[nH]1 (stereo not given) |  | inactive |  |  |
| COC(=O)c1cc(=O)c2ccc3c(c2[nH]1)C(=O)c1ccccc1-3 |  | inactive |  |  |
| COC(=O)c1cc(=O)c2ccc(Sc3ccccc3)cc2[nH]1 |  | inactive |  |  |
| O=C(O)c1cc(=O)c2cccc(Sc3ccccc3)c2[nH]1 | 25 | inactive |  |  |
| COC(=O)c1cc(=O)c2cc(Cl)cc(C(=O)c3ccccc3)c2[nH]1 |  | inactive |  |  |
| COC(=O)c1cc(=O)c2cc(C(=O)c3ccccc3)ccc2[nH]1 |  | inactive |  |  |
| O=C(O)c1cc(=O)c2cccc(S(=O)(=O)c3ccccc3)c2[nH]1 | 10 | inactive |  |  |
